# Assays:
# [1] = Effective dose was determined in vivo for 50% parasite (Plasmodium berghei) reduction in the male albino mice after oral administration; assay type: functional; conditions: Mus musculus
# Summary of the method: (§1)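 Mice 25 ± 2 g infected iv on day 0 with 2×10^7 P. berghei ANKA-infected donor erythrocytes. Compound dissolved or suspended in 7% Tween-80, 3% ethanol in water, single dose 24 h post-infection (0.01 mL/g), 3 mice/group. Giemsa blood smears at day 3 (72 h post-infection). Parasitemia counted microscopically; reduction calculated versus untreated controls (=100%). ED50/90 determined by dose titration.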
# [2] = Effective dose was determined in vivo for 50% parasite (Plasmodium berghei) reduction in the male albino mice after subcutaneous administration; assay type: functional; conditions: Mus musculus, sc; for ED90: in the assay text read “90% parasite” for “50% parasite”; summary of the method: as §1
# [3] = Effective dose was determined in vivo for 90% parasite (Plasmodium berghei) reduction in the male albino mice after oral administration; assay type: functional; conditions: Mus musculus; summary of the method: as §1
# [4] = Growth inhibition of Plasmodium berghei was tested in vivo in male albino mice (Mus musculus) after oral administration of a dose of 10 mg/kg; assay type: functional; conditions: read-out: GI; summary of the method: as §1
# [5] = Growth inhibition of Plasmodium berghei was tested in vivo in male albino mice (Mus musculus) after subcutaneous administration of a dose of 10 mg/kg; assay type: functional; conditions: sc, read-out: GI; summary of the method: as §1
# Plasmodium falciparum [6] = test: In vitro antimalarial activity against chloroquine-sensitive Plasmodium falciparum NF54; assay type: functional, organism-based
# Summary of the method: (§2)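 Asynchronous P. falciparum cultured in human type A+ erythrocytes, RPMI 1640 with 0.5% AlbuMAX, 25 mM HEPES, 25 mM NaHCO3 (pH 7.3), hypoxanthine, neomycin; 37 °C, 3% O2/4% CO2/93% N2. Compounds were dissolved in DMSO and titrated in duplicate over a 64-fold range. Initial parasitemia was 0.75% at 2.5% hematocrit. Growth was read by [3H]hypoxanthine incorporation, with label added 16 h before the end. IC50 was taken by linear interpolation.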
# Plasmodium falciparum [7] = test: In vitro antimalarial activity against chloroquine-resistant Plasmodium falciparum K1; assay type: functional, organism-based; summary of the method: as §2
# [8] = Growth inhibition of Plasmodium berghei was tested in vivo in male albino mice (Mus musculus) after oral administration of a dose of 50 mg/kg; assay type: functional; conditions: read-out: GI; summary of the method: as §1
# [9] = Growth inhibition of Plasmodium berghei was tested in vivo in male albino mice (Mus musculus) after subcutaneous administration of a dose of 50 mg/kg; assay type: functional; conditions: sc, read-out: GI; summary of the method: as §1
# [10] = Growth inhibition of Plasmodium berghei was tested in vivo in male albino mice (Mus musculus) after oral administration of a dose of 100 mg/kg; assay type: functional; conditions: read-out: GI; summary of the method: as §1
# [11] = Growth inhibition of Plasmodium berghei was tested in vivo in male albino mice (Mus musculus) after subcutaneous administration of a dose of 100 mg/kg; assay type: functional; conditions: sc, read-out: GI; summary of the method: as §1
# [12] = Effective dose was determined in vivo for 90% parasite (Plasmodium berghei) reduction in the male albino mice after subcutaneous administration; assay type: functional; conditions: Mus musculus, sc; summary of the method: as §1
Structure (SMILES),IC50 (Plasmodium falciparum [6]) [ng/mL],IC50 (Plasmodium falciparum [7]) [ng/mL],inhibition in vivo at 100 mg/kg [10] [%],inhibition in vivo at 100 mg/kg [11] [%],other results
CO/C=C(/C(=O)OC)c1ccccc1/C=C/C=C/c1ccc(Cl)cc1Cl,0.03,0.1,,,ED50 [1]: 1.07 mg/kg; ED50 [2]: 0.69 mg/kg; ED90 [2]: 1.8 mg/kg; ED90 [3]: 4.03 mg/kg; inhibition in vivo at 10 mg/kg [4]: 100%; inhibition in vivo at 10 mg/kg [5]: 100%
CO/C=C(/C(=O)OC)c1ccccc1/C=C/C=C/c1ccccc1,0.8,3.7,,,inhibition in vivo at 50 mg/kg [8]: 0%; inhibition in vivo at 50 mg/kg [9]: 0%
CO/C=C(/C(=O)OC)c1ccccc1/C=C/C=C/c1ccc(Cl)cc1,0.52,2,,,inhibition in vivo at 50 mg/kg [8]: 0%; inhibition in vivo at 50 mg/kg [9]: 0%
CO/C=C(/C(=O)OC)c1cccc(/C=C/C=C/c2ccc(C(F)(F)F)cc2C(F)(F)F)c1,176,396,0,0,
CO/C=C(/C(=O)OC)c1ccccc1CO/N=C(\C)c1ccccc1C(F)(F)F,0.17,0.65,0,0,
CO/C=C(/C(=O)OC)c1ccccc1/C=C/c1ccc(-c2ccccc2C(F)(F)F)o1,0.39,1.8,,,
CO/C=C(/C(=O)OC)c1ccccc1/C=C/CSc1ccccc1C(F)(F)F,1.75,2.51,46,91,
CO/C=C(/C(=O)OC)c1ccccc1CCCCc1ccccc1C(F)(F)F,0.54,1.53,82,99,
CO/N=C(/C(=O)OC)c1ccccc1/C=C/C=C/c1ccccc1C(F)(F)F,0.4,1.4,46,44,
CO/C=C(/C(=O)OC)c1ccccc1CSc1ccccc1C(F)(F)F,5.5,29,0,0,
CO/C=C(/C(=O)OC)c1ccccc1/C=C/C=C/c1ccccc1C(F)(F)F,0.06,0.15,,,inhibition in vivo at 10 mg/kg [4]: 99%; inhibition in vivo at 10 mg/kg [5]: 100%
CO/N=C(\C(=O)OC)c1ccccc1C#CC#Cc1ccccc1C(F)(F)F,10.8,25.8,0,0,
CO/C=C(/C(=O)OC)c1ccccc1/C=C/C=C/c1cccc(OC)c1[N+](=O)[O-],0.11,0.58,,,
CO/N=C(/C(=O)OC)c1ccccc1CCCCc1ccccc1C(F)(F)F,6.4,15,0,0,
CO/C=C(/C(=O)OC)c1ccccc1/C=C/C=C/c1ccccc1Cl,0.09,0.39,,,inhibition in vivo at 10 mg/kg [4]: 41%; inhibition in vivo at 10 mg/kg [5]: 77%
CO/C=C(/C(=O)OC)c1ccc(/C=C/C=C/c2ccc(C(F)(F)F)cc2C(F)(F)F)cc1,> 5000,> 5000,0,0,
CO/N=C(/C(=O)OC)c1ccccc1C#CC#Cc1ccccc1C(F)(F)F,1390,2280,0,0,
CO/C=C(/C(=O)OC)c1ccccc1/C=C/C=C/c1cccc(Br)c1,6.1,31.4,,,inhibition in vivo at 50 mg/kg [8]: 0%; inhibition in vivo at 50 mg/kg [9]: 0%
CO/C=C(/C(=O)OC)c1ccccc1/C=C/C=C/c1ccc(F)cc1Cl,0.06,0.19,,,inhibition in vivo at 10 mg/kg [4]: 92%; inhibition in vivo at 10 mg/kg [5]: 100%
CO/N=C(/C(=O)OC)c1ccccc1-c1ccc(-c2ccccc2C(F)(F)F)s1,23.7,60.8,0,0,
CO/C=C(/C(=O)OC)c1ccccc1/C=C/C=C/c1cccc(C(F)(F)F)c1,7.8,16.7,,,inhibition in vivo at 50 mg/kg [8]: 0%; inhibition in vivo at 50 mg/kg [9]: 0%
CO/C=C(/C(=O)OC)c1ccccc1/C=C/C=C/c1ccc(C)cc1C,0.03,0.05,,,ED50 [1]: 1.11 mg/kg; ED50 [2]: 0.33 mg/kg; ED90 [2]: 0.72 mg/kg; ED90 [3]: 2.65 mg/kg; inhibition in vivo at 10 mg/kg [4]: 100%; inhibition in vivo at 10 mg/kg [5]: 100%
CO/C=C(/C(=O)OC)c1ccccc1/C=C/c1ccccc1C(F)(F)F,3.01,7.8,0,0,
CO/C=C(/C(=O)OC)c1ccccc1/C=C/C=C/c1ccccc1C#N,0.52,1.6,0,0,
CO/C=C(/C(=O)OC)c1ccccc1/C=C/C=C/c1cccc(F)c1,1.5,8.4,,,inhibition in vivo at 50 mg/kg [8]: 0%; inhibition in vivo at 50 mg/kg [9]: 0%
CO/C=C(/C(=O)OC)c1ccccc1/C=C/C=C/c1ccc(C(F)(F)F)cc1C(F)(F)F,0.06,0.13,,,inhibition in vivo at 10 mg/kg [4]: 100%; inhibition in vivo at 10 mg/kg [5]: 100%
O=C1C(O)=C([C@H]2CC[C@H](c3ccc(Cl)cc3)CC2)C(=O)c2ccccc21 [ATOVAQUONE],0.11,0.41,,,ED50 [1]: 0.05 mg/kg; ED50 [2]: 0.04 mg/kg; ED90 [3]: 0.1 mg/kg; ED90 [12]: 0.9 mg/kg
CCN(CC)CCCC(C)Nc1ccnc2cc(Cl)ccc12 (stereo not drawn) [CHLOROQUINE],,,,,ED50 [1]: 2.4 mg/kg; ED50 [2]: 1.5 mg/kg; ED90 [3]: 5 mg/kg; ED90 [12]: 3.3 mg/kg
